This assay relates to T. cruzi CAI/72 in BESM cells, trypomastigote emergence microscopy. Description: cidal versus static activity on T. cruzi, late-stage follow-up, mechanism study for T. cruzi inhibitor project, imaging, CAI/72 strain, BESM host cells, 20-day treatment (AID 651877). The note with it: stronger effect = higher value. In a few lines: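 Evaluation – trypomastigote emergence timing, absence indicating cure, delay indicating static effect · Test system – BESM cells infected with T. cruzi CAI/72 · Detection – daily light microscopy of trypomastigote emergence · Incubation – 20-day dosing every other day, then 38-day withdrawal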

As to `O=C(Cn1ccnc1[N+](=O)[O-])NCc1ccccc1`, the normalised slope vs benznidazole was 8. Under “at 0.25 µM”, this molecule showed a day of emergence of -14 days. The molecule further gave a day of emergence (at 0.74 µM) of 1 days. For the setting “at 2.2 µM”, the day of emergence was 6 days.

On to `C[C@@H]1CN([C@H](C)CO)C(=O)c2cccc(NC(=O)c3ccncc3)c2O[C@H]1CN(C)Cc1ccc(Oc2ccccc2)cc1`, for which the normalised slope vs benznidazole was 5.6. The same molecule gave a day of emergence (at 0.25 µM) of 4 days. Where the note is “at 0.74 µM”, the day of emergence amounted to 30 days. In addition, the day of emergence (at 2.2 µM) is more than 37 days.

Regarding `C[C@@H]1CN([C@@H](C)CO)C(=O)c2cccc(NC(=O)c3ccncc3)c2O[C@H]1CN(C)Cc1ccc(Oc2ccccc2)cc1`, the normalised slope vs benznidazole was 20. Moreover, under “at 0.25 µM”, the day of emergence amounted to 4 days. The molecule also yielded a day of emergence (at 0.74 µM) of more than 37 days.

On to `C[C@@H]1CN([C@@H](C)CO)C(=O)c2cccc(NC(=O)c3ccncc3)c2O[C@H]1CN(C)Cc1cccc(Cl)c1`, for which the normalised slope vs benznidazole is 6. The day of emergence (at 0.25 µM) was found to be 4 days. The same molecule displayed a day of emergence (at 0.74 µM) of 17 days. This molecule also registered a day of emergence (at 2.2 µM) of 18 days.

With `C[C@H]1CN([C@@H](C)CO)C(=O)c2cccc(NC(=O)c3ccncc3)c2O[C@@H]1CN(C)Cc1ccc(Oc2ccccc2)cc1`, the normalised slope vs benznidazole was 70. The same molecule came in with a day of emergence (at 0.25 µM) of 4 days.

Take `C[C@H]1CN([C@@H](C)CO)C(=O)c2cccc(NC(=O)c3ccncc3)c2O[C@H]1CN(C)Cc1ccc(Oc2ccccc2)cc1`: the normalised slope vs benznidazole was 70. Also, the day of emergence (at 0.25 µM) was determined as 4 days.

On to `C[C@@H]1CN([C@H](C)CO)C(=O)c2cccc(NC(=O)c3ccncc3)c2O[C@H]1CN(C)Cc1ccccc1`, for which the normalised slope vs benznidazole is 70. Moreover, the day of emergence (at 0.25 µM) stood at 4 days.

With `C[C@H](CO)N1C[C@H](C)[C@H](CN(C)Cc2ccc(Oc3ccccc3)cc2)Oc2c(NC(=O)c3ccncc3)cccc2C1=O`, the normalised slope vs benznidazole is 70. Further, the day of emergence (at 0.25 µM) is 4 days.

Take `C[C@@H]1CN([C@@H](C)CO)C(=O)c2cccc(NC(=O)c3ccncc3)c2O[C@H]1CN(C)Cc1ccc(Cl)cc1`: the normalised slope vs benznidazole is 6. The molecule also returned a day of emergence (at 0.25 µM) of 4 days. The molecule also had a day of emergence (at 0.74 µM) of 15 days. Moreover, the day of emergence (at 2.2 µM) is 17 days.

`CC(C)N1C[C@@H](C)[C@H](CN(C)Cc2cccc(Oc3ccccc3)c2)Oc2c(NC(=O)c3ccncc3)cccc2C1=O`: the normalised slope vs benznidazole was 66. For the setting “at 0.25 µM”, this molecule yielded a day of emergence of 18 days.
